From ChEMBL document CHEMBL4425126 (J Med Chem, 2016)
Activity calls are given as the source filed them. The rule behind the calls is not given here.

Experiments:
[1] = tested on: SW480; assay: Induction of morphological changes in human SW480 cells assessed as induction of massive cell flattening at 2.5 uM incubated for 48 hrs by phase contrast microscopy; assay type: functional, cell-based
[2] = tested on: SW480; assay: Induction of morphological changes in human SW480 cells assessed as induction of vesicular blebbing in cytosol at 2.5 uM incubated for 48 hrs by phase contrast microscopy; assay type: functional, cell-based
[3] = tested on: SW480; assay: Induction of morphological changes in human SW480 cells assessed as induction of vacuoles at 2.5 uM incubated for 24 hrs by phase contrast microscopy; assay type: functional, cell-based
In short: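 SW480 cells (MEM + 10% FCS) were treated for 24 h and then photographed at 400× magnification with an sCMOS camera on a fluorescence microscope to visualise cytoplasmic vacuoles.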

[4] = tested on: HL-60; assay: Induction of intracellular ROS generation in human HL60 cells at 1 and 5 uM in presence of CuCl2 incubated for 30 mins by DCF-DA staining based fluorescence assay; assay type: functional, cell-based
In short: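 HL-60 cells (5 × 10^5 per sample, phenol-free Hanks balanced salt solution) were loaded with DCF-DA for 30 min. CuCl2 was added 15 min before the thiosemicarbazone, at a ligand:Cu ratio of 1:1 or 1:2. Drug exposure lasted a further 30 min, and mean fluorescence was read by flow cytometry. H2O2 (200 μM) served as control. Data are mean ± SD of three experiments.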

[5] = physchem; details: n-octanol/water, pH 7.4
[6] = tested on: SW480 (Homo sapiens); assay: Cytotoxicity against human SW480 cells pre-incubated with CuCl2 for 60 mins followed by compound addition for 72 hrs by MTT assay

SMILES | Activity [1] | Activity [4] | Activity [6] | also measured
CNC(=S)N/N=C/c1ncccc1N | Active |  |  | 
CN(C)C(=S)N/N=C/c1ncccc1N(C)C |  | Active |  | Activity [2]: Active; Activity [3]: Active
CN(C)C(=S)N/N=C/c1ncccc1N |  | Active |  | logD [5]: 1.3
CNC(=S)N/N=C/c1ncccc1N(C)C | inactive | Active | Active | Activity [2]: Active
CNc1cccnc1/C=N/NC(=S)N(C)C | inactive |  | Active | 
CN(C)c1cccnc1/C=N/NC(N)=S |  |  | Active | 
CNc1cccnc1/C=N/N=C(/N)S | Active |  |  | 
NC(=S)N/N=C/c1ncccc1N | Active | Active | inactive | 
CN(C)C(=S)NN=C(c1ccccn1)c1ccccn1 |  |  | Active | 
